From ChEMBL document CHEMBL5653631, “A Potent and Selective ULK1 Inhibitor Suppresses Autophagy and Sensitizes Cancer Cells to Nutrient Stress” (iScience, 2018)

Key:
[1] = biological target: Tyrosine-protein kinase BTK (Homo sapiens) (UniProt Q06187); test: Inhibition of human recombinant BTK at 40 nM in presence of ATP by radiometric assay relative to control
[2] = biological target: Mitogen-activated protein kinase 8 (Homo sapiens) (UniProt P45983); test: Inhibition of human recombinant JNK1 at 40 nM in presence of ATP by radiometric assay relative to control
[3] = biological target: T1, G protein-coupled receptor kinase 3 (Homo sapiens) (UniProt P35626); test: Inhibition of human recombinant BARK2 at 40 nM related to control ULK1
T1 sequence (whole entry): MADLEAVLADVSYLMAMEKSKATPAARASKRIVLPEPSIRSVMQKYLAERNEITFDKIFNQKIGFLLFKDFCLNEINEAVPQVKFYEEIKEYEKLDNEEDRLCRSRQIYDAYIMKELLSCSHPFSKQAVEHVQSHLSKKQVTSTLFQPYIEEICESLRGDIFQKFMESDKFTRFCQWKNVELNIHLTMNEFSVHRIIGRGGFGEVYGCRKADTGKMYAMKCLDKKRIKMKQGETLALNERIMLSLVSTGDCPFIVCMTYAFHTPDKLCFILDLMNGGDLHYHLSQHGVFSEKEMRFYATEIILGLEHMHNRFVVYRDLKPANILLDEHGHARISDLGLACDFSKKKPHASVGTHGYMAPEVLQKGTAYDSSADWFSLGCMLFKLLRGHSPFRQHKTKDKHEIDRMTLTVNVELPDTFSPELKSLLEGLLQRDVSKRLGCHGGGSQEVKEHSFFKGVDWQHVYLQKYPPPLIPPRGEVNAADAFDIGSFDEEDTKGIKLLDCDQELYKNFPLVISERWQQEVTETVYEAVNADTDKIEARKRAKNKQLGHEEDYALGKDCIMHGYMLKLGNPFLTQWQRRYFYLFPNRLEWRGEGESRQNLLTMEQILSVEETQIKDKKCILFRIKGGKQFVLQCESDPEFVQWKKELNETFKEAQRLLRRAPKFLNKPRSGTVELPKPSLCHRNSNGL
In short: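 Radiometric activity assays in a panel of 327 human recombinant kinases, each run in duplicate at one inhibitor concentration. Activity remaining is expressed as percent of vehicle control, and percent inhibition is calculated as 100% minus percent activity remaining.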

[4] = biological target: T2, Serine/threonine-protein kinase DCLK2 (Homo sapiens) (UniProt Q8N568); test: Inhibition of human recombinant DCAMKL2 at 40 nM related to control ULK1
T2 sequence (whole entry): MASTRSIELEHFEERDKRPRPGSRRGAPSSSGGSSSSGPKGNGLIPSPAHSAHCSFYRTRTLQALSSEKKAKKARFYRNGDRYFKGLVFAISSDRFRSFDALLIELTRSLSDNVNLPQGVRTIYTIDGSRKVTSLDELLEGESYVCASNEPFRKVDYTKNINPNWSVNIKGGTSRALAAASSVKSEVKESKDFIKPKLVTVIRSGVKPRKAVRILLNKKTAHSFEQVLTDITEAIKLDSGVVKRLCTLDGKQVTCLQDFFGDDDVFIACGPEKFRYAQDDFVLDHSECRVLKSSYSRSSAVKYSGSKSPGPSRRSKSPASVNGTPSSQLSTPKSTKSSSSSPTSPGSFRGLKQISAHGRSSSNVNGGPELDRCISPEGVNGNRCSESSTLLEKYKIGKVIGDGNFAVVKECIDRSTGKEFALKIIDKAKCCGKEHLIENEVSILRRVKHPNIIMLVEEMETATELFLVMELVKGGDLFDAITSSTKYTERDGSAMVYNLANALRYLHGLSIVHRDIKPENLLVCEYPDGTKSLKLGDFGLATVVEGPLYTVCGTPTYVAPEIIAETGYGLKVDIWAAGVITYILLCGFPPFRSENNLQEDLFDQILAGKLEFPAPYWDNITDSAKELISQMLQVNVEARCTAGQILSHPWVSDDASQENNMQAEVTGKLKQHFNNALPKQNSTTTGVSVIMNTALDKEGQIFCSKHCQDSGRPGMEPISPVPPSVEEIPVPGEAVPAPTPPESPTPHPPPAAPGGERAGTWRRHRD

[5] = biological target: Serine/threonine-protein kinase PAK 5 (Homo sapiens) (UniProt Q9P286); test: Inhibition of human recombinant PAK5 at 40 nM in presence of ATP by radiometric assay relative to control
[6] = biological target: Tyrosine-protein kinase BTK (Homo sapiens) (UniProt Q06187); test: Inhibition of human recombinant BTK at 500 nM related to control ULK1
[7] = biological target: Wee1-like protein kinase (Homo sapiens) (UniProt P30291); test: Inhibition of human recombinant Wee1 at 15 nM in presence of ATP by radiometric assay relative to control
[8] = biological target: T3, cAMP-dependent protein kinase catalytic subunit PRKX (Homo sapiens) (UniProt P51817); test: Inhibition of human recombinant PRKX at 15 nM in presence of ATP by radiometric assay relative to control
T3 sequence (whole entry): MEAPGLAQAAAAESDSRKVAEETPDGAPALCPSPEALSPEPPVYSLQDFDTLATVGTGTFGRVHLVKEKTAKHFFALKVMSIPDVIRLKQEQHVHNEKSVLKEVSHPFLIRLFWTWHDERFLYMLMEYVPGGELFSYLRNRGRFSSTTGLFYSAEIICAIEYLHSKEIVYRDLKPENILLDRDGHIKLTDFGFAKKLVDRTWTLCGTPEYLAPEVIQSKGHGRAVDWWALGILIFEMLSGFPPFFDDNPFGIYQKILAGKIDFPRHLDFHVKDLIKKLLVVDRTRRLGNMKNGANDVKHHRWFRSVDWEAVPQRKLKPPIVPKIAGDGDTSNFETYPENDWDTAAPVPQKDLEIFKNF

[9] = biological target: T4, Calcium/calmodulin-dependent protein kinase type IV (Homo sapiens) (UniProt Q16566); test: Inhibition of human recombinant CaMK4 at 15 nM in presence of ATP by radiometric assay relative to control
T4 sequence (whole entry): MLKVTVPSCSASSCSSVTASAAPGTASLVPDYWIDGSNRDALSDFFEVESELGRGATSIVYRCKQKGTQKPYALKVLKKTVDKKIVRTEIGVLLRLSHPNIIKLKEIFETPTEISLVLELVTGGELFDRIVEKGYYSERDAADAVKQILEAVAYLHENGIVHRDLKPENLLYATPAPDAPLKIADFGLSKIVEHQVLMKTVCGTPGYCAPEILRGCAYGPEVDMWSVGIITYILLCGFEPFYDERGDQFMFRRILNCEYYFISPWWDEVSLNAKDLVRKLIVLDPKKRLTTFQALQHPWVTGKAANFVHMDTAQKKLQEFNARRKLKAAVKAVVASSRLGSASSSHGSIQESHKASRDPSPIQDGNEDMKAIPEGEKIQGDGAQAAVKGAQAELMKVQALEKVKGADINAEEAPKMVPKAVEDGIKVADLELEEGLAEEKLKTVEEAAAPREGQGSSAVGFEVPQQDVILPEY

[10] = biological target: Tyrosine-protein kinase ABL2 (Homo sapiens) (UniProt P42684); test: Inhibition of human recombinant ABL2 at 15 nM related to control ULK1
Chain of Tyrosine-protein kinase ABL2 (Homo sapiens) (P42684 whole entry): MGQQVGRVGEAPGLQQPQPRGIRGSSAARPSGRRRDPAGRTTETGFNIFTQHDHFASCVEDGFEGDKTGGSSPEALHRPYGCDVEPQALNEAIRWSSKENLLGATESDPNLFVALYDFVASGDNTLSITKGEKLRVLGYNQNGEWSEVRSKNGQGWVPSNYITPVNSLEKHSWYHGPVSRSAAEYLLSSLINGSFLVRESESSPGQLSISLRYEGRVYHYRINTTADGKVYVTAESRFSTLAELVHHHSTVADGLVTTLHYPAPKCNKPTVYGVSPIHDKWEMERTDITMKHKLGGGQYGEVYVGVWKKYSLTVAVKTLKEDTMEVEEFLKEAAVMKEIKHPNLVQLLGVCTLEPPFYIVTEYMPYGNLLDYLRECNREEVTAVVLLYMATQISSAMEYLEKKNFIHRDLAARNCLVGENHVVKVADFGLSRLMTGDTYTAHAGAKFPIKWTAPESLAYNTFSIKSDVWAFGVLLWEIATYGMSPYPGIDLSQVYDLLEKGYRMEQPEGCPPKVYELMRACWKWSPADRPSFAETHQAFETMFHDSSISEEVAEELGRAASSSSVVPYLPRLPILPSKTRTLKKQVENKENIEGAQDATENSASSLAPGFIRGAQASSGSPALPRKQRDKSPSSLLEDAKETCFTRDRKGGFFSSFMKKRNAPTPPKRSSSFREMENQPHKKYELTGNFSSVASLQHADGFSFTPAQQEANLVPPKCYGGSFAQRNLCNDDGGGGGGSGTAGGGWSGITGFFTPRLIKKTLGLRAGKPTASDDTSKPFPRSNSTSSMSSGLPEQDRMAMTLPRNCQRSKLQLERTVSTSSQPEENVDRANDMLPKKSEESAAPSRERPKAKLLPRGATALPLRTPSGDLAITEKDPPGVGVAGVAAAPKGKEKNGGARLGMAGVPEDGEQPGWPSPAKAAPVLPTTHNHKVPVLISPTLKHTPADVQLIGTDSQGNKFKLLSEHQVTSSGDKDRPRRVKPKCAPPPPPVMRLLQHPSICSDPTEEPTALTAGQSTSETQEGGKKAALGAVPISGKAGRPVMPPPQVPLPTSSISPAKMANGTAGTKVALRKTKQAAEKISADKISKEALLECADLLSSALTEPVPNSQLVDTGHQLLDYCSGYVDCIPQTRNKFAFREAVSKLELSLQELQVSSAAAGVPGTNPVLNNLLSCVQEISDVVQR

Chain of Tyrosine-protein kinase BTK (Homo sapiens) (Q06187 whole entry): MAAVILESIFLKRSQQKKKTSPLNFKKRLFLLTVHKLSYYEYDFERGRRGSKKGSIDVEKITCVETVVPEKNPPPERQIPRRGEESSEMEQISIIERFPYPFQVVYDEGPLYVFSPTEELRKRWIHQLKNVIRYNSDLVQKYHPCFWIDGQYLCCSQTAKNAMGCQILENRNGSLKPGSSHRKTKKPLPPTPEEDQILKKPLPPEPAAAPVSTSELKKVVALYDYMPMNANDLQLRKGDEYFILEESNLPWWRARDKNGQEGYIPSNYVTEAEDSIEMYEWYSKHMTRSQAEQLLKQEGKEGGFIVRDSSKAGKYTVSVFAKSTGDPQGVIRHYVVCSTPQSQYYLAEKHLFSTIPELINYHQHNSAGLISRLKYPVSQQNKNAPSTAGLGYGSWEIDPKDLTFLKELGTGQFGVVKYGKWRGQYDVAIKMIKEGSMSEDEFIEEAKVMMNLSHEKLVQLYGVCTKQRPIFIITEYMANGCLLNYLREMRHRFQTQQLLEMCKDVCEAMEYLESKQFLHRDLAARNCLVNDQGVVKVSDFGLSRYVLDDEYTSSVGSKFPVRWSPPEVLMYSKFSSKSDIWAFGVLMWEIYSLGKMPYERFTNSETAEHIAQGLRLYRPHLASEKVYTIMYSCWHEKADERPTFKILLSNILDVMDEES
Chain of Mitogen-activated protein kinase 8 (Homo sapiens) (P45983 whole entry): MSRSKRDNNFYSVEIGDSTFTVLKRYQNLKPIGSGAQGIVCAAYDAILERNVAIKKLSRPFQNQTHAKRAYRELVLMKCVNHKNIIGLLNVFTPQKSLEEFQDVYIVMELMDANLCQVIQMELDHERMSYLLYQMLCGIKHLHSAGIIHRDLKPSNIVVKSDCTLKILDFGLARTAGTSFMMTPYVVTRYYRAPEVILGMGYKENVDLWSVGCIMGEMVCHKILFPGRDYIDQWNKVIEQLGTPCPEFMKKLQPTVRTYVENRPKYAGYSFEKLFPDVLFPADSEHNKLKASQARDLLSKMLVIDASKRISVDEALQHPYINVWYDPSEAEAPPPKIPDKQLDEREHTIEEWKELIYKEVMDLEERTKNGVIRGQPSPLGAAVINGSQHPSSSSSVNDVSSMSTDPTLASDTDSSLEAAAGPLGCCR
Chain of Wee1-like protein kinase (Homo sapiens) (P30291 whole entry, looked up): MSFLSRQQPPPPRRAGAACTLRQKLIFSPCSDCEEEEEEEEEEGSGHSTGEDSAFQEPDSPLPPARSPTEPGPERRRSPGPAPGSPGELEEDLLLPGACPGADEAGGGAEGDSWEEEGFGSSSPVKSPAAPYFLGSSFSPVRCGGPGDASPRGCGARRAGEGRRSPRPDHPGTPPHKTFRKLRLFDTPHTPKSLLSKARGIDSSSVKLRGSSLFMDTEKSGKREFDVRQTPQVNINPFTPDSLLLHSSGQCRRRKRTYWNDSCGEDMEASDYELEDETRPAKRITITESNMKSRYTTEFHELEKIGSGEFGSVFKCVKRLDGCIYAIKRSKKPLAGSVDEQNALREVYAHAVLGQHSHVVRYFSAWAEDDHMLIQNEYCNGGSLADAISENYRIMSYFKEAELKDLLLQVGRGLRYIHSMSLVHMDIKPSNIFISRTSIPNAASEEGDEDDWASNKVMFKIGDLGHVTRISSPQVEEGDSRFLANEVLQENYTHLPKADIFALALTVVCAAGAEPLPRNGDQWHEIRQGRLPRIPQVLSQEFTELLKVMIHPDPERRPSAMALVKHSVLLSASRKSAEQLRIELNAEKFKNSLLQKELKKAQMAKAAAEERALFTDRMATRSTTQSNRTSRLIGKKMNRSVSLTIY
Chain of Serine/threonine-protein kinase PAK 5 (Homo sapiens) (Q9P286 whole entry, looked up): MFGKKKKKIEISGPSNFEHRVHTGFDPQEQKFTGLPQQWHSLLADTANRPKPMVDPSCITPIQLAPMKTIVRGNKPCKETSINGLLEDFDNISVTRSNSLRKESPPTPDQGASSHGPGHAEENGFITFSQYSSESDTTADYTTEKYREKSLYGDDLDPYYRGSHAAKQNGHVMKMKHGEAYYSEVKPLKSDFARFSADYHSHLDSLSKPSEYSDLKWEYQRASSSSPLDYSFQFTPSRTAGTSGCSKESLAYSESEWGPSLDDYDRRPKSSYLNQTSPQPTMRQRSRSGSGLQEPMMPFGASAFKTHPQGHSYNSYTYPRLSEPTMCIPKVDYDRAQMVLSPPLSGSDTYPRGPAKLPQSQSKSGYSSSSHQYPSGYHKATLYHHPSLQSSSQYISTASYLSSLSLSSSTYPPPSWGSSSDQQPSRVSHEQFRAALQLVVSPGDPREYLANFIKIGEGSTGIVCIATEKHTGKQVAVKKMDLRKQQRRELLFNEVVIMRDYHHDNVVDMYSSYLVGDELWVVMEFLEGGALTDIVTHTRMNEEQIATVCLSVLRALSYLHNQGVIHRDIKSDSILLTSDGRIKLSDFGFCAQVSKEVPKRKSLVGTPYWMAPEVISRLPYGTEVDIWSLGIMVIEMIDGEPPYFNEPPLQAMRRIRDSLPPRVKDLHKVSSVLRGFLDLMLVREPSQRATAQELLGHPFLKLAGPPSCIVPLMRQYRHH

O=C(N[C@@H](C1CC1)C(F)(F)F)c1cc(-c2cnn3cc(-c4ccc(F)cc4)cnc23)cs1
inhibition [1]: 0% | inhibition [2]: 0% | fold change (FC) [3]: 0.1 | fold change (FC) [4]: 0 | inhibition [5]: 0%

CNC(=O)c1ccccc1Oc1nc(Nc2cc(OC)c(OC)c(OC)c2)ncc1Br
fold change (FC) [6]: 0

CC(C)[C@H](NC(=O)c1cc(-c2cnn3cc(-c4ccc(OCCN5CCCCC5)cc4)cnc23)cs1)C(F)(F)F
inhibition [7]: 15% | inhibition [8]: 16% | inhibition [9]: 0% | fold change (FC) [10]: 0.48
